BindingDB's records for doi:10.1021/jm3006355 (Bar-Ilan University, 2012)

Molecular target: P2Y purinoceptor 1 (Meleagris gallopavo, UniProt P49652)
Assay: Agonist activity at turkey P2Y1R expressed in 1321N1 cells assessed as increase in intracellular calcium concentration by spectrofluorimetry
Summary of the method: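 Cell suspensions were treated with nucleotide at various concentrations at 37 °C in 10 mM Hepes-buffered saline pH 7.4 with 1 mM CaCl2 and 1 mM MgCl2. Maximal [Ca2+]i rise was read by dual-excitation spectrofluorometry and fitted to give EC50. Three experiments on separate days.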

Sequence of P2Y purinoceptor 1 (P49652 whole entry): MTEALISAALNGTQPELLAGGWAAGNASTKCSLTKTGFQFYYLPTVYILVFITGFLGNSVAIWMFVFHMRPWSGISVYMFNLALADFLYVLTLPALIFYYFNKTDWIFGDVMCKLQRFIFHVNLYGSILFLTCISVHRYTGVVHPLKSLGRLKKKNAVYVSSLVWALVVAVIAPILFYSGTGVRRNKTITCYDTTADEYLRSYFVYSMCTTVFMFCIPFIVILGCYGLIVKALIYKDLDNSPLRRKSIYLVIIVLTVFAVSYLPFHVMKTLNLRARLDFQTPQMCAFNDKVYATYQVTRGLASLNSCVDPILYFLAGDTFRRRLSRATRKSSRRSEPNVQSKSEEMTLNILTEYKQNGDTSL

B[P@@](=O)(OC[C@H]1O[C@@H](n2cnc3c(N)nc(SC)nc32)[C@H](O)[C@@H]1O)OP(=O)(O)O
EC50: 34 nM
